Assay results from different studies.
Lines come from different studies, so protocols differ.
gag-pol reverse transcriptase: Gag-Pol polyprotein, reverse transcriptase (gag-pol, Human immunodeficiency virus 1, UniProt P03366)
UGT1A4: UDP-glucuronosyltransferase 1A4 (UGT1A4, Homo sapiens, UniProt P22310)
SLC18A2: Synaptic vesicular amine transporter (SLC18A2, Homo sapiens, UniProt Q05940)
CYP2C19: Cytochrome P450 2C19 (CYP2C19, Homo sapiens, UniProt P33261)
LATS1: Serine/threonine-protein kinase LATS1 (LATS1, Homo sapiens, UniProt O95835)
ERBB2: Receptor tyrosine-protein kinase erbB-2 (ERBB2, Homo sapiens, UniProt P04626)
CA2: Carbonic anhydrase 2 (CA2, Homo sapiens, UniProt P00918)
CA1: Carbonic anhydrase 1 (CA1, Homo sapiens, UniProt P00915)
ACKR3: Atypical chemokine receptor 3 (ACKR3, Homo sapiens, UniProt P25106)

For `CCOC(=O)c1c(NCCC(C)C)c2c([nH]c1=O)CCC2`, the IC50 was 88.7 µM (gag-pol reverse transcriptase; enzyme activity, inhibitor).
`C[C@H]1[C@H](C)CC[C@]2(C(=O)O)CC[C@]3(C)C(=CC[C@@H]4[C@@]5(C)C[C@@H](O)[C@H](O)C(C)(C)[C@@H]5CC[C@]43C)[C@H]12` gave an IC50 of 2.66 µM (UGT1A4; enzyme activity, inhibitor; human, liver microsomes).
The IC50 of `CCc1nn(CCCN2CCN(c3cccc(Cl)c3)CC2)c(=O)n1CCOc1ccccc1` is reported as 0.667 µM (SLC18A2; transporter uptake, inhibitor).
The IC50 of `C[C@@H]1CC[C@@]2(OC1)O[C@H]1C[C@H]3[C@@H]4CC[C@H]5C[C@@H](O)CC[C@]5(C)[C@H]4CC(=O)[C@]3(C)[C@H]1[C@@H]2C` is reported as 2.3 µM (UGT1A4; enzyme activity, inhibitor).
`OCc1ccc(-c2nn(Cc3ccccc3)c3ccccc23)o1` gave an IC50 of 3.3 µM (CYP2C19; enzyme activity, inhibitor; human, liver microsomes).
The IC50 of `Cc1cc(-c2ccnc3[nH]cc(F)c23)cc(F)c1[C@@]1(O)[C@H](C)CN(C2COC2)C[C@@H]1C` is reported as 0.0059 µM (LATS1; enzyme activity, inhibitor, radiometric).
With `O=C1/C(=C/c2ccc3ccccc3c2O)NC(=S)N1c1ccccc1` the IC50 was 0.197 µM (ERBB2; enzyme activity, inhibitor, ELISA).
`CCOC(=O)c1c(NCC(C)C)c2c([nH]c1=O)CCC2` has an IC50 of 33.9 µM (gag-pol reverse transcriptase; enzyme activity, inhibitor).
With `COc1c(Cl)cccc1Nc1c(-c2ccncc2OC[C@@H]2COCCO2)[nH]c2c1C(=O)NCC2` the IC50 was < 0.0005 µM (ERBB2; enzyme activity, inhibitor, TR-FRET).
For `CC(C)(C(=O)O)c1ccc(C(O)CCCN2CCC(C(O)(c3ccccc3)c3ccccc3)CC2)cc1` (stereo not drawn), the IC50 was 28.4 µM (CA2; enzyme activity, inhibitor, absorbance; pH 7.4).
`NC(=O)N1c2ccccc2C=Cc2ccccc21` has an IC50 of > 300 µM (Sodium channel protein type 2 subunit alpha (SCN2A, Homo sapiens, UniProt Q99250); ion current, inhibitor, patch clamp).
For `Cc1cc(-c2ccnc3[nH]cc(F)c23)cc(F)c1[C@@]1(O)[C@H](C)CN(C(=O)CN)C[C@@H]1C`, the IC50 was 0.0018 µM (LATS1; enzyme activity, inhibitor, radiometric).
For `CC(C)[C@H](N)C(=O)OCCOCn1cnc2c(=O)[nH]c(N)nc21`, the IC50 was 12.8 µM (CA1; enzyme activity, inhibitor, absorbance; pH 7.4).
The IC50 of `CC(C)(C)NC(=O)C1CCN(Cc2cccc(/N=N/c3ccc(C(F)(F)F)cc3)c2)CC1` is reported as > 10 µM (ACKR3; ligand displacement, BRET).
`CCCNc1c2c([nH]c(=O)c1C(=O)OCC)CCC2` gave an IC50 of 76.4 µM (gag-pol reverse transcriptase; enzyme activity, inhibitor).
The IC50 of `CCOC(=O)N1CCC(=C2c3ccc(Cl)cc3CCc3cccnc32)CC1` is reported as 11.9 µM (CA1; enzyme activity, inhibitor, absorbance; pH 7.4).
With `CCOC(=O)c1c(NC(CC)CO)c2c([nH]c1=O)CCC2` (stereo not drawn) the IC50 was > 100 µM (gag-pol reverse transcriptase; enzyme activity, inhibitor).
With `COc1cc(C)c(/C=C/C(C)=C/C=C/C(C)=C/C(=O)O)c(C)c1C` the IC50 was 11.3 µM (CA1; enzyme activity, inhibitor, absorbance; pH 7.4).
For `[H]/N=C(/N)c1ccc(NCc2nc3cc(C(=O)N(CCC(=O)O)c4ccccn4)ccc3n2C)cc1`, the IC50 was 1.7 µM (Plasminogen (PLG, Homo sapiens, UniProt P00747); enzyme activity, inhibitor, absorbance).
With `COc1cc2c(cc1OC)[C@H]1C[C@@H](OC(=O)[C@@H](N)C(C)C)[C@H](CC(C)C)CN1CC2` the IC50 was 0.53 µM (SLC18A2; transporter uptake, inhibitor, radiometric; cell membranes).
With `CC(C)(C)NC(=O)C1CCN(Cc2cccc(NC(=O)c3ccc(F)cc3)c2)CC1` the IC50 was 0.0631 µM (ACKR3; ligand displacement, BRET).
`COc1ccnc(C[S+]([O-])c2nc3ccc(OC(F)F)cc3[nH]2)c1OC` (stereo not drawn) gave an IC50 of 13.8 µM (CA2; enzyme activity, inhibitor, absorbance; pH 7.4).
`CNC(=O)c1ccccc1Sc1ccc2c(/C=C/c3ccccn3)n[nH]c2c1` has an IC50 of 8.2 µM (SLC18A2; transporter uptake, inhibitor).
The IC50 of `CC[C@H]1OC(=O)[C@H](C)[C@@H](O[C@H]2C[C@@](C)(OC)[C@@H](O)[C@H](C)O2)[C@H](C)[C@@H](O[C@@H]2O[C@H](C)C[C@H](N(C)C)[C@H]2O)[C@](C)(O)C[C@@H](C)CN(C)[C@H](C)[C@@H](O)[C@]1(C)O` is reported as 15 µM (CA1; enzyme activity, inhibitor, absorbance; pH 7.4).
The IC50 of `Cc1cc2c(cc1C)N[C@H](c1ccccc1)[C@@H](O)C(=O)N2` is reported as 0.023 µM (ERBB2; enzyme activity, inhibitor, ELISA).
The IC50 of `CCOC(=O)c1c(NCCC2CC2)c2c([nH]c1=O)CCC2` is reported as > 100 µM (gag-pol reverse transcriptase; enzyme activity, inhibitor).
`CC(=O)N1C[C@@H](C)[C@](O)(c2c(C)cc(-c3ccnc4[nH]cc(F)c34)cc2F)[C@@H](C)C1` has an IC50 of 0.0067 µM (LATS1; enzyme activity, inhibitor, radiometric).
For `CCCCCNc1c2c([nH]c(=O)c1C(=O)OCC)CCC2`, the IC50 was > 100 µM (gag-pol reverse transcriptase; enzyme activity, inhibitor).
`CN1CCC(CNc2ccc3ncc(-c4cccc(OC(F)(F)F)c4)n3n2)CC1` gave an IC50 of 5.17 µM (Alpha-2A adrenergic receptor (ADRA2A, Homo sapiens, UniProt P08913); cAMP, antagonist).
With `C=CCc1ccccc1OCC(O)CNC(C)C` (stereo not drawn) the IC50 was 7.7 µM (SLC18A2; transporter uptake, inhibitor).
For `CCOC(=O)c1c(NCCO)c2c([nH]c1=O)CCC2`, the IC50 was > 100 µM (gag-pol reverse transcriptase; enzyme activity, inhibitor).
`OCCN1CCN(CCCN2c3ccccc3Sc3ccc(C(F)(F)F)cc32)CC1` has an IC50 of 2.34 µM (SLC18A2; transporter uptake, inhibitor).
`OC1(c2ccc(-c3ccnc4[nH]cc(F)c34)cc2)CCCNCC1` (stereo not drawn) has an IC50 of 0.017 µM (LATS1; enzyme activity, inhibitor, radiometric).
With `O=C1CCc2ccc(OCCCCN3CCN(c4cccc(Cl)c4Cl)CC3)cc2N1` the IC50 was 0.036 µM (SLC18A2; transporter uptake, inhibitor, radiometric; cell membranes).
With `Cc1cc(-c2ccnc3[nH]cc(F)c23)ccc1[C@@]1(O)[C@H](C)CNC[C@@H]1C` the IC50 was 0.078 µM (LATS1; target engagement in cells, BRET).
With `NC(=O)c1nnn(Cc2cc(Cl)c(C(=O)c3ccc(Cl)cc3)c(Cl)c2)c1N` the IC50 was 4.35 µM (5-hydroxytryptamine receptor 3A (HTR3A, Homo sapiens, UniProt P46098); ion current).
The IC50 of `C[C@H]1c2cccc(O)c2C(=O)C2=C(O)[C@]3(O)C(=O)C(C(N)=O)=C(O)[C@@H](N(C)C)[C@@H]3[C@@H](O)[C@@H]21` is reported as 12.6 µM (CA1; enzyme activity, inhibitor, absorbance; pH 7.4).
For `OC1(c2ccc(-c3ccnc4[nH]cc(F)c34)cc2)CCNCC1`, the IC50 was 17.1 µM (LATS1; target engagement in cells, BRET).
For `O=C1CC2(CCCC2)CC(=O)N1CCCCN1CCN(c2ncccn2)CC1`, the IC50 was 2.19 µM (SLC18A2; transporter uptake, inhibitor).
`C[C@@H]1CNC[C@H](C)[C@@]1(O)c1ccc(-c2ccnc3[nH]cc(F)c23)cc1` gave an IC50 of 0.011 µM (LATS1; enzyme activity, inhibitor, radiometric).
With `Nc1ccc(S(=O)(=O)c2ccc(N)cc2)cc1` the IC50 was 17.1 µM (CA1; enzyme activity, inhibitor, absorbance; pH 7.4).
`C=CCn1c(=O)c2cnc(Nc3ccc(N4CCN(C)CC4)cc3)nc2n1-c1ccc2c(n1)[C@@](O)(CC)CC2` gave an IC50 of 10 µM (CYP2C19; enzyme activity, inhibitor).
`CN1CCN(CCCN2c3ccccc3Sc3ccc(Cl)cc32)CC1` has an IC50 of 3.72 µM (SLC18A2; transporter uptake, inhibitor).
With `C/C=C/CNc1c2c([nH]c(=O)c1C(=O)OCC)CCC2` the IC50 was > 100 µM (gag-pol reverse transcriptase; enzyme activity, inhibitor).
For `Fc1c[nH]c2nccc(-c3ccc(C4CCNCC4)cc3)c12`, the IC50 was 0.0088 µM (LATS1; enzyme activity, inhibitor, radiometric).
